An excerpt weighted towards active compounds, which were near 3.5% of everything screened.
ERAP1 HTS inh: human ERAP1 aminopeptidase inhibitors, primary screen, biochemical, single point, plate reader. Endoplasmic reticulum aminopeptidase 1 (Homo sapiens), Q9NZ08. recombinant ERAP1, Leu-AMC fluorescence, 60 min. inhibition, % at 10.7 µM. hit rate 0.15% among 340,000;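 active = mean replicate inhibition of at least 30%, or all replicates individually reaching that 30% level; inactive = mean below 30% and not every replicate reaching it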
FGF22 binding-1: binders of human FGF22 protein, primary screen, FGF22 synaptogenesis inhibitor project, biophysical, thermal shift, single point; recombinant FGF22 thermal shift, SYPRO orange fluorescence; percent of sucrose octasulfate shift, DMSO zero; activity (Tm shift, normalised), % at 9.99 µM; hit rate 1.5% among 340,000; AID 651658, 2012;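 active = mean Tm shift, scaled 0 neutral to 100 positive control, at about 1.3% or above, every replicate too, limit read from the data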
Target sequence (Q9HCT0 whole entry, looked up): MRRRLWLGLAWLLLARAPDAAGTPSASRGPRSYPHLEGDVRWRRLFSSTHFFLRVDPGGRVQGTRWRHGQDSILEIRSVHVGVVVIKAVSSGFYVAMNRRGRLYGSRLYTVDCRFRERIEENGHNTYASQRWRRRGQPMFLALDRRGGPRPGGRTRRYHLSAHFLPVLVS
PGC1a acetyl inh: inhibitors of PGC1a acetylation signal, primary screen, cell-based, U2OS, AlphaScreen, inhibitor mode; AlphaScreen anti-acetyl-lysine; with virally co-expressed GCN5 acetyltransferase; inhibition, % at 15.6 µM; hit rate 0.17% among 350,000; AID 651687, 2012;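 active = every replicate shows inhibition of at least 40%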
HIV Env fusion: inhibitors of HIV-1 Env-driven cell-cell fusion, primary screen, HeLa-JRFL effector, CEM21 target cells, luciferase | inhibition, % at 12.3 µM | hit rate 1.1% among 360,000;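 active = mean replicate inhibition score of at least 50 and every replicate individually at or above 50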
Cneo AK release: Cryptococcus neoformans cell lysis inducers, primary screen, AK release luminescence, single concentration | hit rate 0.2% among 360,000 | C. neoformans lysis, adenylate kinase release luminescence, 4 h; normalised: neutral wells 0, clomiphene wells 100 | lysis activity, % at 15 µM | AID 651654, 2012;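 active = mean lysis activity across replicates of at least 80%, whatever share of replicates individually reach that level; inactive = mean lysis activity below 80%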
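Material – Cryptococcus neoformans yeast cells · Quantity – 5 × 10^6 yeast cells/mL · Buffer or medium – YPD medium · Compound – single dose · Timing – 4 h static compound exposure, 37 °C, read 1 h post-reagent · Signal – adenylate kinase release luminescence · Read-out basis – lysis from increased AK signal · Benchmarks – Clomiphene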
Ecoli rRNA inh: reduced GFP signal of wild-type E. coli, primary screen, bacterial rRNA inhibitor project, GFP/RFP fluorescence, OD600, single point; GFP signal change (wild-type ribosome), % (no concentration beside the values); AID 720706, 2013; E. coli WT GFP vs humanized-ribosome RFP mutants, 24 h; hits give low values; DMSO median 0, no signal -100; hit rate 1.6% among 350,000;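 active = significant combined selectivity score with lowered wild-type GFP, culture density cut under 30%, mutant RFP and density less affected; inactive = any of these conditions unmet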
FGF22 binding-2: binders of human FGF22 protein, dose response, FGF22 synaptogenesis inhibitor project, biophysical, thermal shift, cherry-pick retest | hit rate 2% among 1,000 | AID 720646, 2013 | recombinant FGF22 thermal shift, SYPRO orange fluorescence | shares compounds with FGF22 binding-1 | thermal shift activity, °C (ΔTm) at 38 µM;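 active = fitted rise in melting shift crosses a set limit at or below the top valid dose tested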
FGF22 TSA: binders of human FGF22 protein, dose response, FGF22 synaptogenesis inhibitor project, biophysical, thermal shift, dry powder; shares compounds with FGF22 binding-1; Thermal shift assay, SYPRO orange, melting temperature shift; Tm shift (activity), % at 38 µM; 50 tested, under 10 active; AID 743017, 2013;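 active = compounds whose fitted dose curve of melting temperature shift rises past a set threshold within the tested doses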
SYPRO no-protein: compound-only thermal shift signal without protein, dose response, artefact control for FGF22 binder project, biochemical, cherry-picked samples, RT-PCR instrument; AID 743019, 2013; AC50, µM (titrated, usually from 38 µM); shares compounds with FGF22 binding-1; hit rate 2% among 1,000; compound-only SYPRO orange thermal shift counter-screen, no protein;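 active = rising signal whose fitted curve reaches the 0.54 level within the top valid dose, showing a melting point, actives reach about 13 µM in these data; inactive = the rest, including activity in the opposite direction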; also: value is where the raw curve crosses a fixed level and not half-maximal
Of the large screens only hits and unclear results are named; the others gave an inactive call (follow-up assays come after a bar, where shown).

COc1ccc(-c2ccc([C@H]3[C@H](CO)N4CCCCN(C(=O)c5ccc6c(c5)OCO6)C[C@@H]34)cc2)cc1	FGF22 binding-1 1.4 (no result: HIV Env fusion) | FGF22 binding-2 inactive | SYPRO no-protein inactive
N#C/C(=C\c1cccnc1)C(=O)Nc1ccccc1	none (no result: ERAP1 HTS inh, FGF22 binding-1, PGC1a acetyl inh, Ecoli rRNA inh)
CC1C/C(=N/NC(=O)c2ccc(CSc3nc4ccccc4[nH]3)cc2)CC(C)(C)C1 (stereo unspecified)	none
NC(=O)CC(NC(=O)Cc1cccc2ccccc12)c1ccc(NCCc2cccc(F)c2)c([N+](=O)[O-])c1 (stereo unspecified)	none (no result: ERAP1 HTS inh, PGC1a acetyl inh)
N#C/C(=C\c1ccc(N2CCOCC2)c([N+](=O)[O-])c1)c1nc2ccccc2[nH]1	FGF22 binding-1 1.7 (no result: PGC1a acetyl inh, HIV Env fusion, Cneo AK release) | FGF22 binding-2 inactive | SYPRO no-protein inactive
CCN(CC)CCNC(=O)c1ccc(Sc2ccc(C)cc2)c(NC(C)=O)c1	none (no result: Cneo AK release)
COc1ccc(OC(C)C(=O)N(C)Cc2nc(-c3cccc(C)c3)no2)cc1 (stereo unspecified)	FGF22 binding-1 1.6 (no result: PGC1a acetyl inh) | FGF22 binding-2 inactive | SYPRO no-protein inactive
Cc1ccc(-n2c(O)c(C=NC3CCS(=O)(=O)C3)c3ccccc3c2=O)cc1C (stereo unspecified)	FGF22 binding-1 1.7 (no result: HIV Env fusion) | FGF22 binding-2 inactive | SYPRO no-protein inactive
O=C1c2ccccc2C(Nc2ccc(S(=O)(=O)N3CCOCC3)cc2)N1c1ccccn1 (stereo unspecified)	none (no result: PGC1a acetyl inh)
O=c1c(O)c(-c2cc(O)c(O)c(O)c2)oc2cc(O)cc(O)c12	FGF22 binding-1 1.5, Ecoli rRNA inh -24.0 | FGF22 binding-2 inactive | SYPRO no-protein inactive
CO[C@H]1CN(C)C(=O)c2ccc(NS(=O)(=O)c3ccc(Cl)cc3)cc2OC[C@@H](C)N(C(=O)NC(C)C)C[C@H]1C	FGF22 binding-1 36 (no result: HIV Env fusion) | FGF22 binding-2 inactive | SYPRO no-protein inactive
Cc1nc2ccc(NC(=O)c3cc([N+](=O)[O-])cc([N+](=O)[O-])c3Cl)cc2s1	FGF22 binding-1 2.1 | FGF22 binding-2 inactive | SYPRO no-protein inactive
CCCS(=O)(=O)NC(=O)C1(C)CCCN(C(=O)c2ccccc2Br)C1 (stereo unspecified)	none
O=C(Nc1ccc(S(=O)(=O)N2CCOCC2)cc1)c1ccc(F)cc1	FGF22 binding-1 1.4 (no result: PGC1a acetyl inh) | FGF22 TSA inactive | SYPRO no-protein inactive
COc1ccc(N2C(=O)CC(N3CCN(C4CCc5ccccc5C4)CC3)C2=O)cc1 (stereo unspecified)	none (no result: ERAP1 HTS inh, FGF22 binding-1, PGC1a acetyl inh, Cneo AK release, Ecoli rRNA inh)
O=C(Cc1ccccc1Cl)Nc1cccc(S(=O)(=O)N2CCOCC2)c1	none (no result: PGC1a acetyl inh, Cneo AK release)
Cc1ccc(C)c(N2CCN(C(c3ccccc3)c3nnnn3C(C)(C)C)CC2)c1 (stereo unspecified)	none (no result: PGC1a acetyl inh, HIV Env fusion, Cneo AK release)
COCC(=O)N(C)C[C@@H]1Oc2cc(C#CC(C)C)ccc2S(=O)(=O)N([C@@H](C)CO)C[C@@H]1C	HIV Env fusion inconclusive (no result: ERAP1 HTS inh)
Cc1ccc(NS(=O)(=O)c2ccc(OCC(=O)NCc3cccnc3)cc2)cc1	none (no result: PGC1a acetyl inh, HIV Env fusion)
CCN(CC)C(=O)CSC1=Nc2ccccc2C2=NC(Cc3c[nH]c4ccccc34)C(=O)N12 (stereo unspecified)	none (no result: ERAP1 HTS inh, FGF22 binding-1, Ecoli rRNA inh)
COCc1[nH][nH]c(=O)c1C=Nc1ccccc1	none (no result: ERAP1 HTS inh, FGF22 binding-1, Ecoli rRNA inh)
COc1ccc(-c2cc3c(=O)n(CC(=O)NCc4ccccc4F)ncn3n2)cc1	none
COCC#Cc1cnc2c(c1)C(=O)N([C@@H](C)CO)C[C@@H](C)[C@@H](CN(C)C(=O)c1cnccn1)O2	none
COCC#Cc1cnc2c(c1)C(=O)N([C@H](C)CO)C[C@H](C)[C@H](CN(C)C(=O)c1cnccn1)O2	FGF22 binding-1 3.2 | FGF22 binding-2 inactive | SYPRO no-protein inactive
COc1ccc(C(=O)NNC(=O)CSc2nnc3ccccn23)cc1OC	none
COc1cccc(-c2coc3c(C)c4oc(=O)c(CCC(=O)O)c(C)c4cc23)c1	none
COC(=O)CCC(C)C1CCC2C3CCC4CC(O)CCC4(C)C3CC(O)C12C (stereo unspecified)	none (no result: HIV Env fusion)
C[C@@H]1CCCCO[C@@H](CN(C)C(=O)CCC(F)(F)F)[C@H](C)CN([C@H](C)CO)C(=O)c2cc(NC(=O)NC3CCCCC3)ccc2O1	none
COc1ccc(S(=O)(=O)CCC(=O)NCCc2ccc(Cl)cc2)cc1	none (no result: HIV Env fusion)
COc1cc(NC(=O)c2cccs2)c(OC)cc1NC(=O)Nc1ccc(F)cc1	FGF22 binding-1 1.4 | FGF22 binding-2 inactive | SYPRO no-protein inactive
C[C@H]1CN([C@@H](C)CO)C(=O)c2cccc(NS(=O)(=O)c3cccs3)c2O[C@@H]1CN(C)C(=O)Nc1ccccc1	none (no result: ERAP1 HTS inh, FGF22 binding-1, Cneo AK release)
O=C(N/N=C/c1c[nH]c2ccccc12)c1cccc(Cl)c1	FGF22 binding-1 2.8 | FGF22 TSA inactive | SYPRO no-protein inactive
CC(C)N(C[C@H]1[C@H](c2ccccc2)[C@@H](CO)N1S(C)(=O)=O)C(=O)CN(C)C	FGF22 binding-1 1.2 (no result: HIV Env fusion) | FGF22 binding-2 inactive | SYPRO no-protein inactive
O=C(CCNC(=O)c1ccccc1Cl)Nc1nc2ccc(F)cc2s1	FGF22 binding-1 2.7 (no result: HIV Env fusion) | FGF22 binding-2 inactive | SYPRO no-protein inactive
COc1cccc(NC(=O)N(C)C[C@@H]2Oc3cc(-c4ccccc4F)ccc3S(=O)(=O)N([C@@H](C)CO)C[C@H]2C)c1	FGF22 binding-1 1.7 | FGF22 binding-2 inactive | SYPRO no-protein inactive
FC(F)(F)c1ccc(-c2nc3ccccc3s2)cc1	none
CN(Cc1c(C(=O)N/N=C/c2ccc(O)cc2)nnn1-c1nonc1N)c1ccccc1	FGF22 binding-1 1.9, Ecoli rRNA inh -27 | FGF22 binding-2 inactive | FGF22 TSA inactive | SYPRO no-protein inactive
COc1cc(NC(=O)COC(=O)c2cc(S(=O)(=O)N3CCCCC3)ccc2Cl)c(C)cc1[N+](=O)[O-]	none (no result: ERAP1 HTS inh, FGF22 binding-1, Ecoli rRNA inh)
OC[C@@H]1[C@@H](c2ccc(-c3cccnc3)cc2)[C@H]2CN(Cc3ccccn3)CCCCN12	FGF22 binding-1 1.3 (no result: ERAP1 HTS inh, HIV Env fusion) | FGF22 binding-2 inactive | SYPRO no-protein inactive

Screening results deposited in PubChem by Broad Institute.
